Converted amounts (≈) assume the structure as drawn.
Key:
Assay type in all cases: functional
Escherichia coli [1] = experiment: Antimicrobial activity against TolC efflux-deficient Escherichia coli K-12 after 16 to 20 hrs by broth microdilution method
In short: (§1)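 CLSI broth microdilution. Log-phase cultures grown in cation-adjusted Mueller–Hinton broth and seeded at 1×10^5 CFU/mL. Plates incubated at 37 °C with shaking for 16–20 h. DMSO stocks of compound were diluted into medium to 1% DMSO final. Growth was read as OD600. MIC (μg/ml) is the lowest concentration with no apparent growth, averaged over at least 3 assays.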

Acinetobacter baumannii = experiment: Antimicrobial activity against Acinetobacter baumannii ATCC 19606 after 16 to 20 hrs by broth microdilution method; in short: as §1
Staphylococcus aureus [2] = experiment: Antimicrobial activity against Staphylococcus aureus ATCC 25923 after 16 to 20 hrs by broth microdilution method
In short: (§2)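 CLSI broth microdilution. Log-phase cultures in cation-adjusted Mueller–Hinton broth were seeded at 1×10^5 CFU/mL and incubated at 37 °C with shaking for 16–20 h. Compounds were diluted from DMSO stocks to a final 1% DMSO. Growth was read as OD600, and MIC was taken as the lowest concentration with no apparent growth. At least 3 runs were done, and the average MIC is reported in μg/ml.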

Staphylococcus aureus [3] = experiment: Antimicrobial activity methicillin-resistant against Staphylococcus aureus clinical isolate 1094 after 16 to 20 hrs by broth microdilution method
Bacillus anthracis = experiment: Antimicrobial activity against Bacillus anthracis Sterne after 16 to 20 hrs by broth microdilution method; in short: as §2
Escherichia coli [4] = experiment: Antimicrobial activity against efflux pump-positive Escherichia coli K-12 after 16 to 20 hrs by broth microdilution method; in short: as §1
Enterococcus faecalis [5] = experiment: Antimicrobial activity vancomycin-resistant Enterococcus faecalis ATCC 51575 after 16 to 20 hrs by broth microdilution method; in short: as §2
Klebsiella pneumoniae = experiment: Antimicrobial activity against Klebsiella pneumoniae ATCC 13882 after 16 to 20 hrs by broth microdilution method; in short: as §1
Pseudomonas aeruginosa [6] = experiment: Antimicrobial activity against efflux pump-positive Pseudomonas aeruginosa PAO1 ATCC BAA-47 after 16 to 20 hrs by broth microdilution method; in short: as §1
Pseudomonas aeruginosa [7] = experiment: Antimicrobial activity against efflux pump mexAB-oprM-deficient Pseudomonas aeruginosa PAO1 after 16 to 20 hrs by broth microdilution method; in short: as §1
Enterococcus faecalis [8] = experiment: Antimicrobial activity Enterococcus faecalis ATCC 29212 after 16 to 20 hrs by broth microdilution method; in short: as §1
Haemophilus influenzae = experiment: Antimicrobial activity against Haemophilus influenzae ATCC 10211 after 16 to 20 hrs by broth microdilution method
In short: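 Broth microdilution per CLSI in Haemophilus Test Medium at 37 °C under 5% CO₂ for 16–20 h, seeded at 1×10^5 CFU/mL. Compound was added from DMSO stocks to 1% DMSO final. Growth was read as OD600. MIC (μg/ml) is the lowest concentration without apparent growth, averaged from at least 3 runs.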

| Structure (SMILES) | MIC (Escherichia coli [1]) [µg/mL] | MIC (Acinetobacter baumannii) [µg/mL] | MIC (Staphylococcus aureus [2]) [µg/mL] | MIC (Staphylococcus aureus [3]) [µg/mL] | MIC (Bacillus anthracis) [µg/mL] | MIC (Escherichia coli [4]) [µg/mL] | MIC (Enterococcus faecalis [5]) [µg/mL] | MIC (Klebsiella pneumoniae) [µg/mL] | MIC (Pseudomonas aeruginosa [6]) [µg/mL] | MIC (Pseudomonas aeruginosa [7]) [µg/mL] | MIC (Enterococcus faecalis [8]) [µg/mL] | MIC (Haemophilus influenzae) [µg/mL] |
| --- | --- | --- | --- | --- | --- | --- | --- | --- | --- | --- | --- | --- |
| O=C(O)C(F)(F)F.c1cc2cc(-c3ccc(-c4cc5ccc(C6=NCCN6)cc5[nH]4)o3)[nH]c2cc1C1=NCCN1 | 0.63 | > 80 | 40 | 40 | 5 | 20 | > 80 | > 80 | > 80 | > 80 | > 80 |  |
| COC1CN=C(c2ccc3cc(-c4ccc(-c5cc6ccc(C7=NCC(OC)CN7)cc6[nH]5)cc4)[nH]c3c2)NC1.O=C(O)C(F)(F)F (stereo not drawn) | 0.31 | > 80 | 0.16 | 0.16 | 0.16 | 5 | 0.16 | 0.63 | 5 | 2.5 | 0.16 |  |
| c1cc2cc(CCCCc3cc4ccc(C5=NCCCN5)cc4[nH]3)[nH]c2cc1C1=NCCCN1 | 0.16 (≈ 0.354 µM) | > 80 | 0.63 (≈ 1.39 µM) | 1.25 (≈ 2.76 µM) | 1.25 (≈ 2.76 µM) | 1.25 (≈ 2.76 µM) | 0.31 (≈ 0.685 µM) |  | 40 (≈ 88.4 µM) | 40 (≈ 88.4 µM) | 2.5 (≈ 5.52 µM) |  |
| NCc1ccc2cc(-c3ccc(-c4cc5ccc(CN)cc5[nH]4)cc3)[nH]c2c1.O=C(O)C(F)(F)F | 1.25 | > 80 | 0.63 | 1.25 | 1.25 | 5 | 1.25 | 2.5 | 40 | 40 | 1.25 |  |
| N/C(=N\O)c1ccc2cc(-c3ccc(-c4cc5ccc(/C(N)=N\O)cc5[nH]4)cc3)[nH]c2c1 | 0.63 (≈ 1.48 µM) |  | 0.31 (≈ 0.73 µM) | 1.25 (≈ 2.94 µM) | 0.16 (≈ 0.377 µM) | > 80 | 1.25 (≈ 2.94 µM) | > 80 | > 80 | > 80 | 2.5 (≈ 5.89 µM) |  |
| CC(=O)O.c1cc2cc(-c3cnc(-c4cc5ccc(C6=NCCN6)cc5[nH]4)cn3)[nH]c2cc1C1=NCCN1 | 0.63 | > 80 | 5 | 5 | 2.5 | 20 | 10 | 10 | > 80 | > 80 | 20 |  |
| CC(=O)O.c1cc2cc(-c3ccc(-c4cc5ccc(C6=NCCN6)cc5[nH]4)nc3)[nH]c2cc1C1=NCCN1 | 0.63 | > 80 | 0.31 | 0.31 | 0.31 | 2.5 | 0.31 | 2.5 | > 80 | > 80 | 0.31 |  |
| CC(=O)O.c1cc2cc(-c3cnc(-c4cc5ccc(C6=NCCCN6)cc5[nH]4)cn3)[nH]c2cc1C1=NCCCN1 | 0.31 | > 80 | 0.31 | 0.31 | 0.16 | 2.5 | 0.31 | 1.25 | 5 | 5 | 0.31 |  |
| CC(=O)O.c1cc2cc(-c3ccc(-c4cc5ccc(C6=NCCCN6)cc5[nH]4)s3)[nH]c2cc1C1=NCCCN1 | 0.31 | 5 | 0.08 | 0.16 | 0.16 | 0.63 | 0.16 | 0.63 | 5 | 1.25 | 0.16 |  |
| NC(=O)c1ccc2cc(-c3ccc(-c4cc5ccc(C(N)=O)cc5[nH]4)cc3)[nH]c2c1 | 5 (≈ 12.7 µM) | > 80 | 2.5 (≈ 6.34 µM) | > 80 | > 80 | > 80 | > 80 | > 80 | > 80 | > 80 | 10 (≈ 25.4 µM) |  |
| c1cc2cc(CCCc3cc4ccc(C5=NCCCN5)cc4[nH]3)[nH]c2cc1C1=NCCCN1 | 1.25 (≈ 2.85 µM) | > 80 | 20 (≈ 45.6 µM) | 20 (≈ 45.6 µM) | 20 (≈ 45.6 µM) | 80 (≈ 182 µM) | 0.63 (≈ 1.44 µM) |  | > 80 | > 80 | 80 (≈ 182 µM) |  |
| FC1CN=C(c2ccc3cc(-c4ccc(-c5cc6ccc(C7=NCC(F)CN7)cc6[nH]5)cc4)[nH]c3c2)NC1.O=C(O)C(F)(F)F (stereo not drawn) | 0.31 | 40 | 0.08 | 0.16 | 0.08 | 0.63 | 0.08 | 0.31 | 1.25 | 0.31 | 0.16 |  |
| Cl.N=C(N)c1ccc2cc(-c3ccc(-c4cc5ccc(C(=N)N)cc5[nH]4)cc3)[nH]c2c1 | 0.16 | 40 | 0.16 | 0.31 | 0.08 | 0.63 | 0.16 | 0.63 | 10 |  | 0.04 |  |
| O=C(O)c1cn(C2CC2)c2cc(N3CCNCC3)c(F)cc2c1=O [CIPROFLOXACIN] | ≤ 0.02 | 1.25 (≈ 3.77 µM) | 0.31 (≈ 0.936 µM) |  | 0.08 (≈ 0.241 µM) | ≤ 0.02 | 0.63 (≈ 1.9 µM) | 0.04 (≈ 0.121 µM) | 0.63 (≈ 1.9 µM) | ≤ 0.02 | 1.25 (≈ 3.77 µM) | 10 (≈ 30.2 µM) |
| CCOC(=N)c1ccc2cc(-c3ccc(-c4cc5ccc(C(=N)OCC)cc5[nH]4)cc3)[nH]c2c1.Cl |  |  | 0.63 | 5 | 2.5 |  | 10 | > 80 | > 80 | > 80 | 2.5 |  |
| O=C(O)C(F)(F)F.c1cc2cc(CCc3cc4ccc(C5=NCCCN5)cc4[nH]3)[nH]c2cc1C1=NCCCN1 | 0.31 | 80 | 0.63 | 1.25 | 0.63 | 2.5 | 2.5 |  | 10 | 10 | 5 |  |
| Cl.N/N=C(/N)c1ccc2cc(-c3ccc(-c4cc5ccc(/C(N)=N\N)cc5[nH]4)cc3)[nH]c2c1 | 0.63 | > 80 | 0.63 | 1.25 | 0.31 | 2.5 | 0.63 | 1.25 | 10 |  | 0.63 |  |

Source: ChEMBL document CHEMBL3091318, “Potent and broad-spectrum antibacterial activity of indole-based bisamidine antibiotics: synthesis and SAR of novel analogs of MBX 1066 and MBX 1090” (2013)
